Legend:
[1] = Cytotoxicity against Huh7 cells by XTT assay; assay type: cell-based; details: human, huh-7
Outline: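 Cytotoxicity in the replicon-bearing cells measured by XTT tetrazolium assay per manufacturer's protocol; CC50 averaged from at least three independent experiments.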

[2] = Antiviral index, ratio of CC50 for Huh7 cells to EC50 for HCV replication; assay type: functional, Huh-7
Outline: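 Antiviral index calculated as 50% toxic dose (XTT, replicon cells) divided by 50% effective dose (luciferase replicon read-out after two days); from at least three independent experiments.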

[3] = test system: Hepatitis C virus; assay: Inhibition of HCV replication in Huh7 cells after 48 hrs by luciferase assay; assay type: functional, organism-based, Hepacivirus hominis; details: Huh-7, 48 h
Outline: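 HCV subgenomic replicon cells carrying luciferase reporter; replicon inhibition read by luciferase after two-day incubation with compound; EC50 averaged from at least three independent experiments.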

Row | SMILES | CC50 [1] | Ratio CC50/EC50 [2] | EC50 [3]
1 | C=CCOC[C@H]1O[C@@H](n2cnc3c(Cl)ncnc32)C[C@@H]1O | 140 µM | 5.7 | 24.5 µM
2 | OC[C@H]1O[C@@H](n2cnc3c(Cl)ncnc32)[C@H](O)[C@@H]1O | > 200 µM | >6.5 | 31 µM
3 | COc1ccc(C(=O)OC[C@H]2O[C@@H](n3cnc4c(Cl)ncnc43)C[C@@H]2O)cc1 | 76.4 µM | 9.1 | 8.4 µM
4 | O=C(OC[C@@H]1C[C@@H](O)[C@H](n2cnc3c(Cl)ncnc32)O1)c1ccccc1 | 70.5 µM | 1.9 | 38.1 µM
5 | CN(C)c1ncnc2c1ncn2[C@H]1C[C@H](O)[C@@H](COC(=O)c2ccccc2)O1 | > 200 µM | >9 | 22.3 µM
6 | O=C(OC[C@H]1O[C@@H](n2cnc3c(O)ncnc32)C[C@@H]1O)c1ccccc1 | – | – | > 100 µM
7 | NC(=O)c1ncn([C@@H]2O[C@H](CO)[C@@H](O)[C@H]2O)n1 [RIBAVIRIN] | > 200 µM | >3.7 | 54.8 µM
8 | Cc1cc(C)c(C(=O)OC[C@H]2O[C@@H](n3cnc4c(Cl)ncnc43)C[C@@H]2O)c(C)c1 | 91 µM | <1.8 | > 50 µM
9 | O[C@H]1C[C@H](n2cnc3c(Cl)ncnc32)O[C@@H]1COCc1ccccc1 | 178 µM | 10.1 | 17.7 µM
10 | CCCC(=O)OC[C@H]1O[C@@H](n2cnc3c(Cl)ncnc32)C[C@@H]1O | > 200 µM | >6.6 | 30.3 µM
11 | O=C(OC[C@H]1O[C@@H](n2cnc3c(Cl)ncnc32)C[C@@H]1O)c1ccccc1 | 111 µM | 18.2 | 6.1 µM
12 | Nc1ncnc2c1ncn2[C@H]1C[C@H](O)[C@@H](COC(=O)c2ccccc2)O1 | > 200 µM | >1.9 | 105 µM
13 | O=C(OC[C@H]1C[C@@H](n2cnc3c(Cl)ncnc32)[C@@H]1CO)c1ccccc1 | 20 µM | 3.1 | 6.4 µM
14 | OC[C@@H]1C[C@@H](O)[C@H](n2cnc3c(Cl)ncnc32)O1 | > 200 µM | >3.1 | 64.1 µM
15 | O=C(OCC(CO)CCn1cnc2c(Cl)ncnc21)c1ccccc1 (configuration not stated) | 108 µM | 8.1 | 13.3 µM
16 | O=S(=O)(OC[C@H]1O[C@@H](n2cnc3c(Cl)ncnc32)C[C@@H]1O)c1ccccc1 | 146 µM | 5.1 | 28.8 µM
17 | OC[C@H]1O[C@@H](n2cnc3c(Cl)ncnc32)C[C@@H]1O | 173 µM | 3.7 | 47.2 µM
18 | OCC(CO)CCn1cnc2c(Cl)ncnc21 | > 200 µM | >2.5 | 80.8 µM
19 | CSc1ncnc2c1ncn2[C@H]1C[C@H](O)[C@@H](COC(=O)c2ccccc2)O1 | – | – | > 100 µM
20 | O=C(OC[C@H]1O[C@@H](n2cnc3c(Cl)ncnc32)[C@H](O)[C@@H]1O)c1ccccc1 | 97.3 µM | 2.4 | 41 µM
21 | OC[C@H]1C[C@@H](n2cnc3c(Cl)ncnc32)[C@@H]1CO | > 200 µM | 4.3 | 46.1 µM
22 | CC(C)(C)C(=O)OC[C@H]1O[C@@H](n2cnc3c(Cl)ncnc32)C[C@@H]1O | 177 µM | 6.3 | 28 µM

Reference: ChEMBL document CHEMBL1137457, “5'-O-masked 2'-deoxyadenosine analogues as lead compounds for hepatitis C virus (HCV) therapeutic agents” (Bioorg Med Chem, 2007)
